MLL AF4-AF9 inh: blocks AF4 peptide binding to human AF9. AlphaScreen, biotin-AF4 peptide binding to FLAG-AF9. inhibition, % at 10 µM. 0.47% of 350,000 active;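 active = every replicate reaching a set inhibition limit, whatever the replicate mean, cut at about 25% in these data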;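 note: 0% = plate neutral control median and 100% = total signal loss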
FN deposition inh: fibronectin deposition inhibition; AH1F fibroblasts, Alexa488-fibronectin deposition fluorescence, overnight; inhibition, % at 12.6 µM; 0.086% of 350,000 active; AID 743247;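 active = mean inhibition across replicates of 30% or more, regardless of how many single replicates reach that level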;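 note: positive control wells lacked labelled fibronectin entirely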
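Material – AH1F fibroblast monolayer, labelled fibronectin deposition · Reagent – labelled fibronectin 24 nM · Timing – 1 h adhesion, overnight exposure · Measured by – fluorescence at 485 nm excitation, 525 nm emission · Read-out – inhibition of fibronectin deposition signal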
PDI turbidity: PDI (human) enzyme inhibition; PDI insulin aggregation turbidity, A650, 90 min; inhibition, % at 10 µM; 0.052% of 350,000 active;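 active = mean inhibition across replicates of 30% or more, whatever share of single replicates reach that level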
SIRT5 block: inhibitors of human sirtuin-5 desuccinylase; Q9NXA8; Purified SirT5, succinyl-peptide AMC, trypsin-coupled fluorescence; inhibition, % at 15 µM; 1.1% of 330,000 active; in the data active = inhibition above about 15%
Target sequence (Q9NXA8 whole entry, looked up): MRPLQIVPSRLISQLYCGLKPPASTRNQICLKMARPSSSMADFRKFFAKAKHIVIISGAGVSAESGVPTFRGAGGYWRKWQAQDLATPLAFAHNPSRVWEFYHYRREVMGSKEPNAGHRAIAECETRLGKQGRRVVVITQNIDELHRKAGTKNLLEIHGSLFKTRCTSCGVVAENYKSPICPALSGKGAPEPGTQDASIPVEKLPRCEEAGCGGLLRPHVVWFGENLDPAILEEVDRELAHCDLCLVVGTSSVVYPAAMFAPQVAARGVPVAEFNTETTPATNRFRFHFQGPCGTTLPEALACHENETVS
ERp5 block: inhibitors of human ERp5 | ERp5 insulin aggregation, absorbance 650 nm, 90 min | inhibition, % at 9.99 µM | Q15084 | 0.05% of 350,000 active | AID 651711;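 active = mean replicate inhibition above about 25%, with every replicate also reaching it, limit read from the data, passing the limit was not always enough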
* hit, by the source's call; . = no result given. A selection: hits, their analogues and other compounds. The true share with any hit is near 1.3%.

SMILES	MLL AF4-AF9 inh	FN deposition inh	PDI turbidity	SIRT5 block	ERp5 block
CC1=CC(=O)C=CC1=Nc1ccc(N(C)C)cc1	91*	-6	.	-2	-4
COc1cccc(C(=O)Nc2ccc3c(c2)C(=O)N(C)C[C@H](OC)[C@@H](C)CN(CCc2ccccc2)[C@H](C)CO3)c1	1	6	.	20*	4
Cc1c(NC(=O)Cc2cccs2)cccc1[N+](=O)[O-]	0	.	-7	-7	2
Cc1ccc2c(c1)N(CC(=O)N1CCN(C3CCCCC3)CC1)C(=O)CO2	4	2	8	-2	-4
FC(F)(F)c1cc(CCN2CCNC[C@@H]2Cc2ccccc2)cc(C(F)(F)F)c1	27*	-2	-2	.	7
Cc1onc(-c2ccccc2)c1CNC(=O)CN1C(=O)c2ccccc2C1=O	-6	2	8	-4	-1
O=C(NC1CCCC1)[C@H]1[C@H](CO)[C@H]2Cn3c(ccc(-c4cccnc4)c3=O)[C@H]2N1CCc1ccccc1	8	.	.	.	.
O=C(O)c1ccccc1C(=O)c1cccc2ccccc12	2	-6	25	-6	-1
Cc1cc2c(OCC(O)CNC(C)(C)C)cccc2[nH]1 (stereo unspecified)	.	.	4	.	.
CCOc1ccccc1NC(=O)C1CCN(c2ccc(S(=O)(=O)N3CCCC3)cc2)CC1	4	.	6	17*	-2
CCCC1=C/C(=C/c2ccc(-c3ccccc3OC)o2)C(=O)O1	4	-1	11	-6	2
Cc1ccc(C)c(NC(=O)Cn2nc([N+](=O)[O-])c(Br)c2C)c1	3	-4	-8	33*	2
CC(=O)c1cccc(NC(=O)c2cc(-c3ccco3)on2)c1	-2	-3	-6	-1	2
Cc1ccc(N(CC(=O)N2CCOCC2)S(C)(=O)=O)cc1Cl	0	-1	-2	16*	-7
C[C@H](CO)N1C[C@H](C)[C@@H](CN(C)Cc2ccc(-c3ccccc3)cc2)Oc2cc(C#CC(C)(C)O)ccc2S1(=O)=O	0	-20	.	-3	3
COc1cc(CNCc2ccco2)ccc1OCc1ccccc1	.	.	5	.	.
FC(F)(F)c1ccc(Cl)c(NC(=S)N/N=C/c2ccccc2Cl)c1	0	-1	-6	28*	-1
COc1cccc(C2C(C(=O)c3ccc(C)o3)=C(O)C(=O)N2c2cc(C)on2)c1 (stereo unspecified)	1	-13	-8	2	9
Fc1cccc(NC(=S)N2CCCC2)c1	1	.	-2	15*	3
Cc1cc(C)c2c(=O)[nH]n(C3CC(C)N(C)CC3C)c2n1 (stereo unspecified)	.	1	-2	.	.
CC(C)CC#Cc1ccc2c(c1)O[C@@H](CN(C)Cc1ccc3c(c1)OCO3)[C@@H](C)CN([C@@H](C)CO)S2(=O)=O	1	6	.	14*	2
CC(C)C[C@H](N)c1cn([C@@H](Cc2cc3ccccc3[nH]2)C(=O)N2CCNCC2)nn1	.	-1	0	.	.
COc1ccccc1/C=C/C(=O)NCC(=O)N/N=C/c1ccccc1	0	.	0	-1	-5
CCc1ccc(/C=C2/SC(=S)N(CCCC(=O)Nc3cccc(C(=O)O)c3)C2=O)cc1	2	2	-5	.	3
COc1ccc(S(=O)(=O)N2CCOCC2)cc1NC(=O)COC(=O)c1[nH]c(C)c(C(C)=O)c1C	-6	0	-8	17*	1
SMILES	MLL AF4-AF9 inh	FN deposition inh	PDI turbidity	SIRT5 block	ERp5 block
O=C(C1CCCC1)N1CC2(C1)[C@H](c1ccccc1)[C@@H](CO)N2Cc1ccc(Cl)cc1	1	11	.	31*	1
C[C@@H]1CN([C@@H](C)CO)C(=O)CCCn2nncc2CO[C@@H]1CN(C)S(=O)(=O)c1ccc(Cl)cc1	0	-4	2	0	-2
CS(=O)(=O)N(CC(=O)N1CCN(Cc2ccccc2)CC1)c1ccc(F)cc1	-7	-7	4	-2	-1
C[C@H]1CN([C@@H](C)CO)S(=O)(=O)c2ccc(C#Cc3ccccc3F)cc2O[C@H]1CN(C)C(=O)Cc1cccnc1	3	3	.	11	-2
C[C@H](CO)N1C[C@H](C)[C@@H](CN(C)Cc2ccc3c(c2)OCO3)Oc2ncc(/C=C/c3ccccc3)cc2C1=O	26*	6	.	-4	5
Cc1ccc2c(c1)c1c(n2CC(O)CNC2CCCCC2)CCCC1 (stereo unspecified)	30*	-2	.	.	2
O=C(OCC(=O)N1CCc2ccccc21)C1=COCCO1	.	4	-6	.	.
